In ChEMBL document CHEMBL4049419, “Structure-Based Discovery of New Antagonist and Biased Agonist Chemotypes for the Kappa Opioid Receptor” (J Med Chem, 2017):
Active and inactive are the calls of the source. The rule behind the calls is not given here.

What was measured:
[1] = target: T1, Kappa-type opioid receptor (Homo sapiens, UniProt P41145); test: Displacement of 3H-U69593 from human KOR expressed in HEK293 cells after 90 mins by micro beta scintillation counting analysis; type: cell-based
Outline: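 Competition binding with 3H-U69593 at cloned human KOR expressed in HEK293 cells. Ki was derived from the curves; normalized data from three independent assays were pooled, mean ± SEM.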

[2] = target: T1, Kappa-type opioid receptor; test: Displacement of 3H-U69593 from human KOR expressed in HEK293 cells at 50 uM after 90 mins by micro beta scintillation counting analysis; type: cell-based
Outline: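 Primary screen of 3H-U69593 binding at cloned human KOR in HEK293 cells, using a single compound concentration of 50 µM tested in quadruplicate. Percent inhibition of radioligand binding is reported.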

[3] = species on record: Homo sapiens; test: Ratio of Ki for KOR H291A mutant (unknown origin) to Ki for human KOR expressed in HEK293 cells; type: cell-based
[4] = species on record: Homo sapiens; test: Ratio of Ki for KOR I294A mutant (unknown origin) to Ki for human KOR expressed in HEK293 cells; type: cell-based
[5] = species on record: Homo sapiens; test: Ratio of Ki for KOR M142A mutant (unknown origin) to Ki for human KOR expressed in HEK293 cells; type: cell-based
[6] = target: T1, Kappa-type opioid receptor; test: Antagonist activity at human KOR expressed in HEK293T cells coexpressing Gi assessed as Gi-mediated inhibition of cAMP production incubated for 15 mins followed by Gs activator isoproterenol addition measured after 15 mins by luciferase reporter gene assay; type: functional, cell-based; conditions: HEK-293T
Outline: (§1)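 HEK293T cells co-transfected with human KOR and GloSensor split-luciferase cAMP biosensor, plated 15,000 cells/well overnight. Loaded 1 h with 4 mM luciferin in 20 mM HEPES/HBSS pH 7.4. Compounds preincubated 15 min, Sal A 20 nM added for 15 min, then isoproterenol (200 nM final) to drive Gs; luminescence read 15 min later. Sal A shifts analysed by Schild analysis to give KB.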

[7] = target: T1, Kappa-type opioid receptor; test: Antagonist activity at human KOR expressed in HEK293T cells coexpressing Gi assessed as inhibition of Sal A-induced Gi-mediated reduction of cAMP production incubated for 15 mins followed by Sal A addition for 15 mins and susequent addition of Gs activator isoproterenol measured after 15 mins by luciferase reporter gene assay; type: functional, cell-based; outline: as §1
[8] = target: T1, Kappa-type opioid receptor; test: Antagonist activity at KOR (unknown origin) expressed in HTLA cells assessed as inhibition of Sal A-induced beta-arrestin recruitment preincubated for overnight followed by Sal-A addition at 30 mins post compound treatment measured after 20 mins by Bright-Glo luminescence assay; type: cell-based
Outline: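 HTLA cells transfected overnight, plated at 15,000 cells/well in DMEM with 1% dialyzed FBS on poly-L-Lys, rested ≥6 h. Test compounds added, then Sal A 30 nM 30 min later; overnight incubation. BrightGlo reagent 20 min at room temperature in the dark; luminescence read. Normalized data, mean ± SEM from at least 4 measurements.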

[9] = target: T1, Kappa-type opioid receptor; test: Agonist activity at human KOR expressed in HEK293T cells coexpressing Gi assessed as Gi-mediated inhibition of cAMP production at 10 uM incubated for 15 mins followed by Gs activator isoproterenol addition measured after 15 mins by luciferase reporter gene assay relative to Sal-A; type: functional, cell-based; conditions: HEK-293T
Outline: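 HEK293T cells co-transfected with human KOR and a split-luciferase GloSensor cAMP biosensor, plated overnight at 15,000 cells/well in DMEM + 1% dialyzed FBS. Loaded 1 h with 20 mM HEPES/1× HBSS pH 7.4 containing 4 mM luciferin. Drug added for 15 min, then isoproterenol (200 nM final, Gs activation via endogenous β2 receptors); luminescence read 15 min later.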

[10] = test system: Kappa-type opioid receptor (Homo sapiens), P41145 [M142A]; test: Displacement of 3H-U69593 from KOR M142A mutant (unknown origin)
Outline: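 Single-point KOR mutants were retested alongside wild-type receptor in ³H-U69593 competition binding. 12-point concentration-response from 100 µM to 10 nM, run in triplicate; Ki derived.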

T1 sequence (P41145 whole entry): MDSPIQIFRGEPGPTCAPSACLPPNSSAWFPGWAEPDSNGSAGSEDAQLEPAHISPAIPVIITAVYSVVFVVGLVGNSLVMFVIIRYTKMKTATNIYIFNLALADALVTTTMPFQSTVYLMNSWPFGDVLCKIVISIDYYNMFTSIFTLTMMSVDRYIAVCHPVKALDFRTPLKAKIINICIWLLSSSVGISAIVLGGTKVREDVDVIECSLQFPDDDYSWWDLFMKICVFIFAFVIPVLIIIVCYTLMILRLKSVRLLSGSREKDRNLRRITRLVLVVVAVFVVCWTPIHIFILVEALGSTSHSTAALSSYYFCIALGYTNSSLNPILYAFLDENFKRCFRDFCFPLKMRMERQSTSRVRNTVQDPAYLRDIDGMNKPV
Chain of Kappa-type opioid receptor (Homo sapiens), P41145 [M142A] (P41145 whole entry M142A): as the sequence (P41145 whole entry) above, with M142A counted along it

Row | SMILES | Ki ([1]; read-out: Ki) [nM] | inhibition [2] [%] | further results
1 | CSc1ccc(CN(CCO)Cc2ccc(-c3ccn[nH]3)s2)cc1 | 3000 | 53 | –
2 | Oc1ccc(CCC2CCCCN2Cc2ccc(Cl)o2)cc1 (centres undefined) | 500 | 95.3 | –
3 | CN(Cc1ccccc1NC(=O)NCc1ccoc1)C1CCCCC1 | 2300 | 76.5 | –
4 | Cc1cc2oc(C(=O)NCC(c3ccco3)N3CCCC3)c(C)c2cc1C (centres undefined) | 1100 | 77.5 | –
5 | COc1ccc(CNCC(O)c2cccc(O)c2)cc1Br (centres undefined) | 230 | 98.2 | Ratio Ki [3]: > 10; Ratio Ki [4]: > 10; Ratio Ki [5]: 10
6 | NC1CCc2cc(O)ccc2C1 (centres undefined) | 8300 | 48.6 | –
7 | Oc1cccc(C(O)CNCc2ccc(Cl)cc2Cl)c1 (centres undefined) | 90 | 97.9 | Ratio Ki [3]: > 10; Ratio Ki [4]: > 10; Ki ([1]; read-out: pKi (converted)): 83.2 nM; Ratio Ki [5]: 10; Kb [6]: 170 nM; inhibition ([7]; HEK-293T): Dose-dependent effect; Kb ([7]; read-out: pA2 (converted)): 166 nM; IC50 [8]: 1100 nM; Ki [8]: 230 nM; inhibition [8]: Dose-dependent effect
8 | Cc1c(C(=O)NCC(c2ccco2)N2CCCC2)oc2ccc(Cl)cc12 (centres undefined) | 520 | 86.5 | inhibition [9]: 40 to 60%; inhibition [10]: Active
9 | Cc1cccc(C(O)CNC(C)Cn2cc(Br)cn2)c1 (centres undefined) | 6400 | 49.8 | –
10 | Cc1ccc(-c2ccccc2CN2CC3CNCC3C2)o1 (centres undefined) | 3000 | 60.7 | –
11 | Cc1ccc(C(CNC(=O)c2oc3ccc(F)cc3c2C)N2CCCC2)o1 (centres undefined) | 660 | 75.8 | Ki ([1]; read-out: pKi (converted)): 646 nM; inhibition [9]: 40 to 60%; inhibition [10]: Active
12 | O=C(NC[C@@H](c1ccco1)N1CCCC1)c1cc2ccccc2o1 | 950 | 64 | Ki ([1]; read-out: pKi (converted)): 912 nM
13 | CC(CCc1ccc(O)cc1)NCCc1ccccc1 (centres undefined) | 6600 | 70.2 | –
14 | Cc1ncsc1CN1CCCCC1CCc1cccc(O)c1 (centres undefined) | 350 | 96.9 | –
15 | Oc1cccc(C(O)CNCc2c(Cl)cccc2Cl)c1 (centres undefined) | 2600 | 80.1 | –
16 | NC(=O)c1cc(S(=O)(=O)NC2CCN(Cc3ccccc3)CC2)cs1 | 9800 | 47.3 | –
17 | COC(=O)[C@@H]1C[C@H](OC(C)=O)C(=O)[C@H]2[C@@]1(C)CC[C@H]1C(=O)O[C@H](c3ccoc3)C[C@]21C | – | – | Ratio Ki [5]: 10
18 | Cc1nc(O)cc(C2CCN(Cc3ccc(C4CCCC4)s3)CC2)n1 | 8100 | 73.7 | –
19 | Cc1cc(S(=O)(=O)NCC(=O)NC2CCC2NC(C)C)ccc1F (centres undefined) | 6200 | 49.1 | –
20 | c1ccc(CN2CCC(Nc3nc4ccccc4o3)C2)cc1 (centres undefined) | 2600 | 77.5 | inhibition [9]: 40 to 60%
21 | CCN(Cc1csc(C)n1)C(C)c1cccc(O)c1 (centres undefined) | 630 | 74 | Ratio Ki [3]: > 10; Ratio Ki [4]: > 10; Ki ([1]; read-out: pKi (converted)): 562 nM
22 | Oc1cccc(CNCc2cc3ccccc3[nH]2)c1 | 710 | 82.4 | Ki ([1]; read-out: pKi (converted)): 676 nM
23 | Cc1ccc(C(CNC(=O)c2oc3ccccc3c2C)N2CCCC2)o1 (centres undefined) | 380 | 69.1 | Ki ([1]; read-out: pKi (converted)): 363 nM; inhibition [9]: 40 to 60%; inhibition [10]: Active
24 | COc1ccc2oc(C(=O)NCC(c3ccco3)N3CCCC3)c(C)c2c1 (centres undefined) | 720 | 74 | –
